# HIV Rev-RRE inh – disrupts HIV-1 Rev binding to RRE RNA. AID 704. inhibition, % at 8 µM. 97,000 tested, 0.79% active. P05866. Rev peptide-RRE RNA binding, FRET;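 active = inhibition above the screen-wide mean plus 3 SD, cut at about 35% in these data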;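 also: 0% = median DMSO wells and 100% = median Neomycin B control wells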
# Target sequence (P05866 whole entry, looked up): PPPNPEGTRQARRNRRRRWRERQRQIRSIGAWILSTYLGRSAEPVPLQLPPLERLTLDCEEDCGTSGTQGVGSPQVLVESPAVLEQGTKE
#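 Test system – labelled RRE RNA duplex and labelled Rev peptide · Signal – fluorescein-to-Cy5 FRET, 480 nm excitation · Evaluation – % inhibition of FRET ratio versus controls · Benchmarks – DMSO low control, neomycin B high control · Incubation – 5 min RNA-compound premix plus 15 min binding step, 25 °C · Medium – HEPES pH 7.5 salt buffer with EDTA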
# Cav32 inh – inhibitors of human Cav3.2 T-type calcium channel; O95180; Cav3.2-expressing cells, Fluo-4 calcium fluorescence FDSS; stronger effect = lower value; B-score at 10 µM; 100,000 tested, 4% active;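 active = single-dose well whose peak fluorescence ratio is a statistical outlier from its plate by either plate-standardised score or position-corrected B-score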
# Measles CPE – protection of cells from measles virus; protection (pct of control), % at 4 µM; Measles virus-infected cells, CPE protection, absorbance; AID 841; 140,000 tested, 1.5% active; in the data active = protection mostly above about 24%, no sharp cut-off; inactive = mostly below about 26%
# PTK2B oligo ant – Pyk2 (human) oligomerization antagonism. Q293 cells, Pyk2 FERM NanoBiT luminescence; stronger effect = lower value. z-score (the deposit names both 25 µM and 10 µM). 99,000 tested, 0.83% active. AID 1347419;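 active = Z-score of -3 or lower, scaled per plate to the spread of control and sample wells; inactive = z-score above -3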;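 also: negative z-score means lost luminescence so less FERM oligomerization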
# Phagocyt inh – macrophage phagocytosis inhibition | 110,000 tested, 0.07% active | inhibition, % at 5 µM | AID 1029 | J774A.1 macrophage IgG-bead phagocytosis, imaging;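 active = inhibition above the mean of the plate negative controls plus 5 SD, cut at about 13% in these data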;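 also: phagocytic index as fraction of beads internalized from green versus red external bead signal; plate controls were DMSO negative control for no effect and cytochalasin-D positive control for full effect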
# DAT uptake mod – human DAT dopamine uptake with cocaine, either direction. LLC-PK1 hDAT cells, [14C]-dopamine uptake with cocaine IC80; actives deviate in either direction. Q01959. 110,000 tested, 1.3% active. B-score at 10 µM;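 active = Z score or B-score, a plate-position-corrected score, falls beyond the plate's 99.7% confidence bounds, in either direction; inactive = both scores lie inside the 99.7% bounds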;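 also: scored against the spread of the other compound wells on the same plate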
# * marks the source's active call; other numbers are inactive results; . = not tested or not shown. In the library only some 5.9% were active in any assay of this set; here they are far more common.
SMILES,HIV Rev-RRE inh,Cav32 inh,Measles CPE,PTK2B oligo ant,Phagocyt inh,DAT uptake mod
CCCC(C)C1(CC)C(=O)NC(=Nc2ccc(F)cc2)NC1=O (stereo unspecified),2,0.85,38*,-1.2,0,-0.76
C=C1[C@H]2C[C@H]3[C@H]4N5C[C@]6(C)CCC[C@]47[C@H]([C@H]2O)[C@]3(C[C@]5(O)[C@H]67)[C@@H]1O,.,-0.71,.,.,.,1.1
C[C@@]12N[C@@H](Cc3ccccc31)c1ccccc12,.,0.11,.,.,.,-0.11
CC(=NCC1CCCO1)c1c(O)n(-c2ccc(C)cc2)c(=O)[nH]c1=O (stereo unspecified),5,0.55,10,0.41,-2,-0.31
O=C(O)C(Cl)(Cl)Cl,.,2.7,.,.,.,0.11
O=c1cccc2n1CC1CC2CN(Cc2cccc(Cl)c2Cl)C1 (stereo unspecified),.,-4.8,43*,-0.54,0,0.63
C=CCn1c(O)c(C(CC)=NC(C)c2ccccc2)c(=O)[nH]c1=O (stereo unspecified),1,0.88,2,-0.85,.,-0.08
COCCCn1c(N)c(C(=O)NCCC(C)C)c2nc3ccccc3nc21,6,-3.9,3,0.33,.,3*
CCOC(=O)CCCCCNC(=O)c1c(O)[nH]c(=O)[nH]c1=O,.,-0.02,.,.,.,0.033
CCn1c(O)c(/C=N/N2CCOCC2)c(=O)n(CC)c1=S,.,.,12,.,7,.
CN(C)[C@@H]1C(=O)C(C(N)=O)=C(O)[C@@]2(O)C(=O)C3=C(O)c4c(O)cccc4[C@@](C)(O)[C@H]3[C@H](O)[C@@H]12,.,-3.7*,39,.,.,-0.38
CCOC(=O)C1=C(N)OC2=C(C(=O)CCC2)C12C(=O)N1c3c(ccc(C)c32)C(C)=CC1(C)C (stereo unspecified),.,-8.3*,5,-0.13,.,0.28
Cc1nc2c(-c3ccccc3)c(C)nn2c(C)c1CCC(=O)N1CCC2(CC1)OCCO2,3,-0.3,6,1.3,.,1.7
COc1ccc(/C=C2/C(=O)N(Cc3ccco3)C(=O)N(C(C)C)C2=O)cc1,.,.,8,.,-1,.
CCCCOCCCn1c(N)c(C(=O)OCCOC)c2nc3ccccc3nc21,1,0.9,7,-1.8,-2,1.2*
COc1ccc(CC[n+]2cc(/N=C(\C)[O-])on2)cc1OC,-2,0.83,35*,-0.08,.,-0.12
CC(C)CC(=O)NC(Oc1ccc(Cl)cc1)C(Cl)(Cl)Cl (stereo unspecified),2,-6.2*,4,-0.01,.,0.0036
Cc1nn(Cc2ccc(Cl)cc2Cl)c(Cl)c1C(=O)NC1CCCc2ccccc21 (stereo unspecified),.,.,5,.,-1,.
O=C1NC(=O)[C@]2(Cc3ccccc3N3CCN(c4ccccc4)CC32)C(=O)N1c1ccccc1 (stereo partly specified),5,-4.5*,4,-0.59,0,0.076
COC(=O)C1=C(c2ccc(S(C)(=O)=O)cc2)C[C@@H]2CC[C@H]1N2C(=O)NC(C)C,.,0.42,.,.,.,-0.53
COC(=O)C(O)(c1cn(C)c2ccccc12)C(F)(F)F (stereo unspecified),0,0.26,46*,-0.89,-3,-2.1
CCCCn1c(O)c(C(CC)=NC(C)c2ccccc2)c(=O)[nH]c1=O (stereo unspecified),6,-3.2,15,-3.8*,0,.
CCCC(=O)NC(Oc1ccc(Cl)cc1Cl)C(Cl)(Cl)Cl (stereo unspecified),4,-1,-1,1.1,-2,0.022
O=c1[nH]c(=S)n(C2CC2)c(O)c1C=Nc1cccc(C(F)(F)F)c1,.,.,1,0.48,2,.
CCCCN1C(=N)C(CC)(CC)C(=O)NC1=O,.,.,13,.,-11,.
SMILES,HIV Rev-RRE inh,Cav32 inh,Measles CPE,PTK2B oligo ant,Phagocyt inh,DAT uptake mod
COC(=O)C1=C(N)Oc2c(c(=O)oc3ccccc23)C1c1cccnc1 (stereo unspecified),9,1.4,5,-1.1,1,-1.1
CC(C)N1C(=O)/C(=C/C=C/c2ccco2)C(=O)N(Cc2ccco2)C1=O,53*,0.95,26*,0.08,-1,.
O=c1cccc2n1CC1CC2CN(Cc2c(F)cccc2Cl)C1 (stereo unspecified),.,0.15,2,-0.49,0,0.12
COCCCNC(=O)c1c(NC(=O)c2ccccc2)n(Cc2ccccc2)c2nc3ccccc3nc12,30,-5.7*,.,-0.02,.,0.083
CCOCCCn1c(N)c(C(=O)Nc2sc3c(c2C(=O)OC)CCCC3)c2nc3ccccc3nc21,49*,-0.35,3,-0.94,1,0.3
CCCCn1c(O)c(C(C)=NC(C)c2ccccc2)c(=O)[nH]c1=O (stereo unspecified),-3,-1,25,-3.6*,4,0.021
Cc1ccc(-n2nc(C)c3c2NC(=O)CSC3c2ccc3c(c2)OCO3)cc1 (stereo unspecified),.,-8.4*,.,-0.51,-1,0.69
Fc1ccc(Cn2nnnc2C(c2ccc(Cl)cc2)N2CC=C(c3ccc(F)cc3)CC2)cc1 (stereo unspecified),.,.,41*,.,-2,.
CCOC(=O)[C@@]1(C#N)[C@@H]2C=CC(C(N)=O)=CN2[C@@H](C(N)=O)[C@@H]1c1cccc(Cl)c1,17,-0.14,47*,0.06,0,0.084
CC12CCC3C(CCC4C/C(=N/O)CCC43C)C1CCC2O (stereo unspecified),.,.,41*,.,0,.
OC(c1ccccc1)(c1ccccc1)C1CCNCC1,-4,-5*,6,.,0,-6.1*
CC(=NCC1CCCO1)c1c(O)n(Cc2ccccc2)c(=O)[nH]c1=O (stereo unspecified),11,0.79,36*,0.15,0,0.02
Cc1nc2cc(-c3cccc(F)c3)nn2c(C)c1CCC(=O)N1CCC2(CC1)OCCO2,-1,1,25*,-0.39,-4,1.9
Clc1cc(I)cc(Cl)c1NC1=NCCN1,.,-0.23,.,.,.,-0.47
Cc1cc(C)c(C2=NOC(O)(C(F)(F)F)C2)c(=O)[nH]1 (stereo unspecified),9,-0.071,27*,1.3,-1,0.054
CCC(C)NS(=O)(=O)c1ccc(OCC(=O)N2CCN(CC)CC2)cc1 (stereo unspecified),-2,-0.085,17,1.9,.,0.62
CCOC(=O)c1c(NC(=O)c2c(N)n(CCCOC)c3nc4ccccc4nc23)sc2c1CCCC2,7,0.2,1,-0.52,0,0.69
CCN1C[C@]2(COC)CC[C@H](O)[C@@]34C5C[C@@H]6[C@@H](OC)C[C@@](O)(C5[C@H]6O)[C@](O)([C@@H](OC)C23)[C@@H]14 (stereo partly specified),.,-0.049,.,.,.,0.073
CCn1c(O)c(C(=O)CC2NCCc3ccccc32)c(=O)n(CC)c1=S (stereo unspecified),48*,.,5,-0.69,.,.
Cc1ccc(-n2c(/C=C/c3ccc4c(c3)OCO4)nc3ccccc3c2=O)cc1,.,.,26*,.,-3,.

# Screens (PubChem)
